# Assay results as given in ChEMBL document CHEMBL2146385, “Synthesis and antiviral evaluation of bis(POM) prodrugs of (E)-[4'-phosphono-but-2'-en-1'-yl]purine nucleosides” (Eur J Med Chem, 2012).
# pEC50, pIC50: −log10 of the molar value. Active and inactive are the calls of the source. The rule behind the calls is not given here.
# Tests used:
# [1] = system: Human immunodeficiency virus 1; assay: Antiviral activity against HIV1 3B infected in human CEM cells assessed as inhibition of virus-induced giant cell formation after 4 days; format: functional, organism-based; settings: Human immunodeficiency virus 1, 3B, CCRF-CEM, 96 h
# Summary of the method: (§1)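 Human CEM cells (~3×10^5 cells/cm3) were infected with 100 CCID50 of HIV-1(IIIB) or HIV-2(ROD) per ml and seeded into wells containing compound dilutions. After 4 days at 37 °C, giant cell formation was examined microscopically.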
# [2] = system: Vesicular stomatitis virus; assay: Antiviral activity against Vesicular stomatitis virus infected in human HeLa assessed as inhibition of virus-induced cytopathicity after 3 days; format: functional, organism-based
# [3] = system: Vesicular stomatitis virus; assay: Antiviral activity against Vesicular stomatitis virus infected in MDCK assessed as inhibition of virus-induced cytopathicity after 3 days; format: functional, organism-based
# Influenza A virus [4] = assay: Antiviral activity against Influenza A virus H1N1 infected in MDCK assessed as inhibition of virus-induced cytopathicity after 3 days; format: functional, organism-based
# Human alphaherpesvirus 3 [5] = assay: Antiviral activity against VZV OKA expressing thymidine kinase infected in HEL cells assessed as inhibition of virus-induced cytopathogenicity after 3 days; format: functional, cell-based; settings: Human alphaherpesvirus 3, strain Oka vaccine, 72 h
# Influenza A virus [6] = assay: Antiviral activity against Influenza A virus H3N2 infected in MDCK assessed as inhibition of virus-induced cytopathicity after 3 days; format: functional, organism-based
# [7] = system: Respiratory syncytial virus; assay: Antiviral activity against Respiratory syncytial virus infected in human HeLa assessed as inhibition of virus-induced cytopathicity after 3 days; format: functional, organism-based
# Summary of the method: (§2)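 Confluent cell monolayers infected with 100 CCID50 of virus in the presence of test compound at 100, 20,... μM. Cytopathicity was scored once it was complete in untreated infected controls.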
# L1210 = assay: Cytotoxicity against mouse L1210 cells; format: cell-based
# [8] = system: Mammalian orthoreovirus 1; assay: Antiviral activity against Reovirus-1 infected in african green monkey Vero assessed as inhibition of virus-induced cytopathicity after 3 days; format: functional, organism-based; summary of the method: as §2
# Coxsackievirus B4 = assay: Antiviral activity against Coxsackievirus B4 infected in human HeLa assessed as inhibition of virus-induced cytopathicity after 3 days; format: functional, organism-based; summary of the method: as §2
# Human alphaherpesvirus 1 [9] = assay: Antiviral activity against HSV1 KOS infected in HEL assessed as inhibition of virus-induced cytopathicity after 3 days; format: functional, organism-based; settings: Human alphaherpesvirus 1, KOS, 72 h
# Human alphaherpesvirus 2 = assay: Antiviral activity against HSV2 G infected in HEL assessed as inhibition of virus-induced cytopathicity after 3 days; format: functional, organism-based; settings: Human alphaherpesvirus 2, strain G, 72 h; summary of the method: as §2
# CCRF-CEM = assay: Cytotoxicity against human CEM cells; format: cell-based
# [10] = Cytotoxicity against HEL after 3 days; format: cell-based; settings: human, HEL cells
# Summary of the method: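 HEL cells were seeded at 5×10^3 cells/well and allowed to grow for 24 h, then given medium with varying compound concentrations. After 3 days at 37 °C, cells were counted with a Coulter counter.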
# Vaccinia virus = assay: Antiviral activity against Vaccinia virus infected in HEL assessed as inhibition of virus-induced cytopathicity after 3 days; format: functional, organism-based; settings: Orthopoxvirus vaccinia, 72 h
# Influenza B virus = assay: Antiviral activity against Influenza B virus infected in MDCK assessed as inhibition of virus-induced cytopathicity after 3 days; format: functional, organism-based
# [11] = Selectivity index, ratio of CC50 for human CEM cells to EC50 for HIV2 ROD; format: toxicity, cell-based, CCRF-CEM; settings: read-out: Ratio CC50/EC50
# Punta Toro virus = assay: Antiviral activity against Punta Toro virus infected in african green monkey Vero assessed as inhibition of virus-induced cytopathicity after 3 days; format: functional, organism-based; summary of the method: as §2
# HeLa = assay: Cytotoxicity against human HeLa cells; format: cell-based
# Sindbis virus = assay: Antiviral activity against Sindbis virus infected in african green monkey Vero assessed as inhibition of virus-induced cytopathicity after 3 days; format: functional, organism-based; summary of the method: as §2
# Human respirovirus 3 = assay: Antiviral activity against Parainfluenza-3 virus infected in african green monkey Vero assessed as inhibition of virus-induced cytopathicity after 3 days; format: functional, organism-based; summary of the method: as §2
# Human alphaherpesvirus 3 [12] = assay: Antiviral activity against thymidine kinase-deficient VZV 07/1 infected in human HEL cells assessed as reduction of virus-induced cytopathogenicity after 3 days; format: functional, organism-based; settings: Human alphaherpesvirus 3, 07/1, HEL, 72 h
# [13] = Cytotoxicity against HEL assessed as minimum compound concentration causes microscopically detectable alteration of cell morphology after 3 days; format: cell-based; settings: human, HEL cells
# Human alphaherpesvirus 1 [14] = assay: Antiviral activity against acyclovir-resistant thymidine kinase deficient HSV1 KOS infected in HEL assessed as inhibition of virus-induced cytopathicity after 3 days; format: functional, organism-based; settings: Human alphaherpesvirus 1, KOS, 72 h
# [15] = system: Human immunodeficiency virus 2; assay: Antiviral activity against HIV2 ROD infected in human CEM cells assessed as inhibition of virus-induced giant cell formation after 4 days; format: functional, organism-based; settings: Human immunodeficiency virus 2, ISOLATE ROD, CCRF-CEM, 96 h; summary of the method: as §1
# Felid alphaherpesvirus 1 = assay: Antiviral activity against Feline herpesvirus infected in CRFK cells assessed as inhibition of virus-induced cytopathicity after 3 days; format: functional, organism-based; settings: Felid alphaherpesvirus 1, CRFK, 72 h
# [16] = Cytotoxicity against CRFK cells after 3 days; format: cell-based, Felis catus; settings: cat
SMILES,pEC50 [1],Activity [2],Activity [3],Activity (Influenza A virus [4]),pEC50 (Human alphaherpesvirus 3 [5]),Activity (Influenza A virus [6]),Activity [7],Activity [8],Activity (Coxsackievirus B4),pEC50 (Human alphaherpesvirus 1 [9]),pEC50 (Human alphaherpesvirus 2),CC50 at 72 h [10],pEC50 (Vaccinia virus),Activity (Influenza B virus),Activity (Punta Toro virus),Activity (Sindbis virus),Activity (Human respirovirus 3),pEC50 (Human alphaherpesvirus 3 [12]),MCC at 72 h [13],pEC50 (Human alphaherpesvirus 1 [14]),further results
CC(C)(C)C(=O)OCOP(=O)(C/C=C/Cn1cnc2c(N)nc(N)nc21)OCOC(=O)C(C)(C)C,5.18,inactive,inactive,inactive,5.17,inactive,inactive,inactive,inactive,4.70,4.70,36 µM,< 4.70,inactive,inactive,inactive,inactive,4.92,> 100 µM,4.70,pIC50 (L1210): 3.89; pIC50 (CCRF-CEM): 4.34; selectivity ratio [11]: 7.3; pIC50 (HeLa): 3.89; pEC50 [15]: 5.20
CC(C)(C)C(=O)OCOP(=O)(C/C=C/Cn1cnc2c(=O)[nH]c(N)nc21)OCOC(=O)C(C)(C)C,–,inactive,inactive,inactive,5.98,inactive,inactive,inactive,inactive,5.41,5.11,4.1 µM,4.00,inactive,inactive,inactive,inactive,6.10,> 100 µM,5.24,pEC50 (Felid alphaherpesvirus 1): 4.96; CC50 at 72 h [16]: > 100 µM
Nc1nc2c(ncn2COC(CO)CO)c(=O)[nH]1 [GANCICLOVIR],–,–,–,–,–,–,–,–,–,–,–,–,–,–,–,–,–,–,–,–,pEC50 (Felid alphaherpesvirus 1): 5.92; CC50 at 72 h [16]: > 100 µM
COc1nc(N)nc2c1ncn2C/C=C/CP(=O)(OCOC(=O)C(C)(C)C)OCOC(=O)C(C)(C)C,< 6.40,inactive,inactive,inactive,7.00,inactive,inactive,inactive,inactive,5.22,5.19,1.6 µM,4.80,inactive,inactive,inactive,inactive,6.30,> 100 µM,5.12,pIC50 (L1210): 4.43; pIC50 (CCRF-CEM): 5.10; selectivity ratio [11]: 28.5; pIC50 (HeLa): 4.43; pEC50 [15]: 6.55
CC(C)(C)C(=O)OCOP(=O)(C/C=C/Cn1cnc2c(N)ncnc21)OCOC(=O)C(C)(C)C,–,inactive,inactive,inactive,4.90,inactive,inactive,inactive,inactive,< 4.00,4.35,11.6 µM,< 4.00,inactive,inactive,inactive,inactive,4.87,> 100 µM,4.70,–
CC(C)(C)C(=O)OCOP(=O)(C/C=C/Cn1cnc2c(Cl)ncnc21)OCOC(=O)C(C)(C)C,–,inactive,inactive,inactive,< 4.70,inactive,inactive,inactive,inactive,< 4.70,< 4.70,10.5 µM,< 4.70,inactive,inactive,inactive,inactive,< 4.70,100 µM,< 4.70,–
